Results from PMC8645912 (ESMO Open, 2021).
Where “and” joins values, the source holds several entries; their conditions need not be identical. Equal values may be shown once. Read-outs that look alike come from different tables or passages of the source.

Legend:
[1] = system: metastatic renal cell carcinoma; details: mRCC; cited from earlier work
[2] = system: metastatic renal cell carcinoma; details: CABOSUN trial, cited from earlier work
[3] = Cabozantinib plasma PK monitoring; type: in vivo, human
[4] = system: metastatic renal cell carcinoma; details: METEOR trial; cited from earlier work
[5] = system: metastatic renal cell carcinoma; details: CheckMate 9ER PK/PD study, Cavg up to day 1 of cycle 7; cited from earlier work
[6] = type: in vivo, human; details: for AUC: human, plasma, oral
[7] = Adverse events in the study cohort; type: in vivo, human
Method in brief: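 Clinical examination and blood tests every 4-6 weeks. Adverse events graded by CTCAE v5.0. Relevant toxicity defined as grade 3-4, or grade 2 requiring dose reduction or discontinuation. Each patient counted once for toxicity.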

[8] = cited from earlier work
[9] = cited from earlier work; remark: listed apart in the source
[10] = PK/PD relation for efficacy: cabozantinib PK at progressive disease; type: in vivo, human; details: human, plasma, oral
[11] = system: metastatic renal cell carcinoma; test: as above; type: in vivo, human
[12] = cited from earlier work; remark: listed apart in the source
[13] = patients with relevant toxicity
[14] = patients without relevant toxicity
[15] = most frequent G3 toxicities, of the 30 patients
[16] = of the 30 patients with relevant toxicity
[17] = SD/PR patients (disease control)
[18] = patients with progressive disease (PD)

## CNC(=O)c1ccccc1Sc1ccc2c(/C=C/c3ccccn3)n[nH]c2c1 [Axitinib]
[1]
  AUC at 4 weeks from treatment start associated with better OS and PFS: > 300 ng·h/mL and 154 to 620 ng·h/mL
  Css,trough associated with longer OS: • >5 ng/ml associated with longer OS
  Css,trough associated with ≥G2 asthenia: > 7.1 ng/mL

## Cc1ccc(Nc2nccc(N(C)c3ccc4c(C)n(C)nc4c3)n2)cc1S(N)(=O)=O [Pazopanib]
[1]
  Css,trough associated with PD: < 15 µg/mL
  Css,trough associated with PR/SD: ≥ 15 µg/mL
  Css,trough associated with longer PFS and greater tumor shrinkage: ≥ 20.5 µg/mL

## CCN(CC)CCNC(=O)c1c(C)[nH]c(/C=C2\C(=O)Nc3ccc(F)cc32)c1C [Sunitinib]
[1]
  AUCss and efficacy: • Lower in PD patients compared with AUCss at treatment start.
  AUCss associated with higher grade 3-4 toxicity: • >2150 ng/ml/h higher grade 3-4 toxicity
  Css,trough associated with longer PFS and TTF: < 100 ng/mL
  Css,trough associated with worse outcomes: > 100 ng/mL

## COc1cc2nccc(Oc3ccc(NC(=O)C4(C(=O)Nc5ccc(F)cc5)CC4)cc3)c2cc1OC [cabozantinib]
[2]; first-line mRCC
  PFS and ORR versus first-line standard sunitinib: superior to first-line standard sunitinib
[2]
  Dose reduction (DR) rate: 46%
  Drug discontinuation (DD) rate: 16%
  Grade 3-4 adverse event rate: 67%
[3]; 40 mg daily
  Mean Ctrough at 40 mg daily (SD): 565 (283) ng/ml
  Median Ctrough at 40 mg daily (IQR): 477 (366-649) ng/ml
[3]; 60 mg daily
  Mean Ctrough at 60 mg daily (SD): 667 (375) ng/ml
  Median Ctrough at 60 mg daily (IQR): 564 (402-777) ng/ml
[3]; human, plasma, oral, Mean AUC (SD), whole population, from population PK model
  AUC: 20900 ng·h/mL
[3]; median daily dose 40 mg, median time 38 weeks
  Median measured cabozantinib plasma concentration: 500 ng/mL
[3]; whole population
  Median Ctrough (IQR): 500.2 (365.5-742.5) ng/ml
[3]; whole population, 76 mRCC patients, steady state, at least 8 h from last dose
  Mean Cmeas (measured blood concentration): 598.3 ng/mL
[3]; whole population, Ctrough estimated from Cmeas by formula
  Mean Ctrough (SD): 597.7 ng/ml and 597.7 (363.9) ng/ml
[3]; whole population, from population PK model
  Mean Cl/F (SD): 2.5 L/h
[4]
  Dose reduction (DR) rate: 60%
  Drug discontinuation (DD) rate: 9%
  Grade 3-4 adverse event rate: 74%
  PFS, ORR and OS versus everolimus: superiority over everolimus
[5]
  Effect of average cabozantinib concentration (Cavg) on PFS: no effect
[6]; ROC curve
  Ctrough threshold to detect relevant toxicity: 617.7 ng/mL
[6]; Mean AUC (SD), patients with relevant toxicity
  AUC: 28600 ng·h/mL
[6]; Mean AUC (SD), patients without relevant toxicity
  AUC: 19800 ng·h/mL
[6]; Median AUC (IQR), patients with relevant toxicity
  AUC: 21000 ng·h/mL
[6]; Median AUC (IQR), patients without relevant toxicity
  AUC: 16000 ng·h/mL
[6]; [13]
  Cmeas: 732 ng/mL
  Median Ctrough (IQR): 693 ng/mL
[6]; patients with relevant toxicity (G3-4, or G2 requiring DR or DD)
  Mean Ctrough (SD): 950.2 ng/mL
[6]; [14]
  Cmeas: 531 ng/mL
  Mean Ctrough (SD): 574.1 ng/mL
  Median Ctrough (IQR): 521 ng/mL
[7]; [15]
  G3 cutaneous rash: 16.7%
  G3 hand-foot syndrome (HFS): 26.7%
  G3 hypertension: 50%
  G3 vomiting: 10%
[7]; of 76 patients, at data cut-off
  Number of patients who experienced a relevant toxicity: 30 patients
[7]; [16]
  Patients with G2 event requiring a dose reduction (DR): 20%
  Patients with G2 event requiring a drug discontinuation (DD): 26.7%
  Patients with at least one G2 event requiring a DD or a DR: 46.7%
  Patients with at least one G3 toxicity: 53.3%
[7]; study cohort
  G4 toxicity: No patient
[8]
  Biopharmaceutics Classification System class: Class II
  Cellular permeability in vivo: high
[9]
  Effect of PPI administration on cabozantinib efficacy and clinical PK: no relevant effect
[10]; Mean AUC (SD), SD/PR patients (disease control)
  AUC: 24600 ng·h/mL
[10]; Mean AUC (SD), patients with progressive disease (PD)
  AUC: 17700 ng·h/mL
[10]; Median AUC (IQR), SD/PR patients (disease control)
  AUC: 20000 ng·h/mL
[10]; Median AUC (IQR), patients with progressive disease (PD)
  AUC: 16000 ng·h/mL
[11]; RECIST 1.1
  Number of PR observed: 7 patients
[11]; ROC curve
  Ctrough threshold to detect disease progression (drug efficacy threshold): 536.8 ng/mL
[11]; [17]
  Mean Cl/F (SD): 2.01 L/h
  Mean Ctrough (SD): 788.5 ng/mL
  Median Cl/F (IQR): 2.9 L/h
[11]; mRCC, real-life TDM
  Proposed target Ctrough for efficacy in TDM: > 530 ng/mL
[11]; of 76 patients, RECIST 1.1, at data cut-off
  Number of patients with progressive disease: 35 patients and 34 patients
[11]; of patients, RECIST 1.1
  Patients with PR observed: 9.2%
[11]; [18]
  Mean Cl/F (SD): 2.86 L/h
  Mean Ctrough (SD): 465.6 ng/mL
  Median Cl/F (IQR): 2 L/h
  Median Ctrough (IQR): 406 ng/mL
[12]; 20 mg daily
  Individual predicted average cabozantinib concentration at steady state: 375 ng/mL
[12]; 40 mg daily
  Individual predicted average cabozantinib concentration at steady state: 750 ng/mL
[12]; 60 mg daily
  Individual predicted average cabozantinib concentration at steady state: 1125 ng/mL
[12]; after oral administration
  Cl/F, patients with a lower Cl/F: 1.3 L/h
  Cl/F, patients with a standard Cl/F: 2.3 L/h
